High-throughput results: PubChem BioAssay, Johns Hopkins Ion Channel Center
In the library only some 3.5% were active in any assay of this set; here they are far more common.
RGS4 block = human RGS4 inhibition | P49798 | HEK293 M3R/RGS4 inducible, Fluo-4 calcium flux; hits give high values; triggered by carbachol at its EC20 | B-score at 10 µM | 310,000 tested, 0.45% active;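 active = B-score, a plate-corrected calcium signal, over three deviations above library mean, with baseline fluorescence within five deviations of library mean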;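 also: RGS4 expression induced by doxycycline in cells with stable M3 receptor; B-score is computed from the integrated fluorescence ratio over baseline after carbachol; higher B-score means a larger calcium signal and so more RGS4 inhibition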
Target sequence (P49798 whole entry, looked up): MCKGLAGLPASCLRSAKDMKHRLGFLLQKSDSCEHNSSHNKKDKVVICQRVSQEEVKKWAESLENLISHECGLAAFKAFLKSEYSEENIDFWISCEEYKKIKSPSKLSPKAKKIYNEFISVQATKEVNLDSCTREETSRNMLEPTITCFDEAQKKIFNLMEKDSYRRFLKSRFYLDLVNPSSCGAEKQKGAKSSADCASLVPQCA
MrgX1 ag = human MrgX1 receptor agonism, primary screen; Q96LB2; B-score at 10 µM; AID 588627; 310,000 tested, 0.44% active; MrgX1-HEK293 cells, Fluo-4 calcium fluorescence, agonist mode; hits give high values;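 active = calcium response B-score plate-corrected fluorescence ratio at least 3 library SD, with starting fluorescence B-score inside 5 SD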
Target sequence (Q96LB2 whole entry, looked up): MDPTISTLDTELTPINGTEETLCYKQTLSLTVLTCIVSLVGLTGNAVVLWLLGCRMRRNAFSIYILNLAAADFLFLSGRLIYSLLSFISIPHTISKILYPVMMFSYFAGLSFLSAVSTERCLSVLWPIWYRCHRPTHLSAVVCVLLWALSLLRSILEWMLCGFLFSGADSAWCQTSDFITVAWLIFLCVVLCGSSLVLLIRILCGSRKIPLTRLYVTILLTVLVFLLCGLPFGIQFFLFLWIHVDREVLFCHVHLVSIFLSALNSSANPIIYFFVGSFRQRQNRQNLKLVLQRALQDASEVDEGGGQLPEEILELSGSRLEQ
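times = overnight plating, then 30 min 37 °C plus 30 min room-temperature dye loading | assay system = stable human MrgX1 HEK293 cell line | input = fifteen thousand cells per well | signal = kinetic calcium dye fluorescence, Fluo-4 NW | dosing = compound delivered in addition one of three | read-out = B-scored fluorescence response ratio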
MrgX1 allo act = human MrgX1 positive allosteric modulation, primary screen. B-score at 10 µM. AID 588675. 310,000 tested, 0.63% active. Q96LB2. MrgX1-HEK293, Fluo-4 calcium flux, FDSS; hits give high values;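 active = plate-corrected calcium response at least 3 library SD above typical, normal starting fluorescence, not activating the receptor alone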;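 also: compound read alongside a low EC10 to EC30 dose of BAM8-22 agonist; peak minus trough fluorescence over baseline measured at the second addition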
RGS4 pot = potentiators or activators of RGS4 | 310,000 tested, 0.92% active | HEK293 M3R/inducible RGS4, carbachol calcium flux Fluo4; hits give low values | B-score at 10 µM;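 active = B-score of the integrated calcium signal more than 4 SD below the library mean, with starting fluorescence not abnormally high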;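 also: negative B-score means reduced calcium response which marks RGS4 activation or potentiation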
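test system = M3R-expressing HEK293 line, RGS4 induced by doxycycline | probe or stimulus = carbachol at ECmax as muscarinic agonist stimulus | timing = dye loading 30 min 37 °C, buffer rest 30 min RT | signal = calcium dye Fluo4 fluorescence | evaluation = B score from integrated fluorescence ratio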
MrgX1 antag = human MrgX1 receptor antagonism, primary screen. MRGX1-HEK293 calcium flux, Fluo-4, BAM8-22 antagonism; hits give low values. B-score at 10 µM. 310,000 tested, 1.3% active;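 active = calcium-response B-score plate-corrected more than 3 library SD below zero, starting fluorescence within 5 deviations, no agonist response on first addition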;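 also: peak minus trough fluorescence over baseline after final BAM8-22 challenge near maximal dose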
RGS4 block valid = RGS4 inhibitor validation; shares compounds with RGS4 block; HEK293 M3R/RGS4, carbachol calcium Fluo-4 fluorescence; carbachol added at its EC20; 0 = buffer wells, 100 = carbachol control; calcium response, % at 10 µM; 1,700 tested, 65% active;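 active = duplicate-averaged calcium response above the buffer-only control mean plus 5 SD of those controls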;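 also: integrated fluorescence ratio F max minus min over baseline F0; higher response in RGS4-induced cells means RGS4 inhibition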
RGS4 uninduced = non-induced cell nonspecific activity of RGS4 inhibitors; activity (percent), % at 10 µM; shares compounds with RGS4 block; 1,900 tested, 20% active; HEK293 M3R non-induced, carbachol calcium Fluo-4; submaximal (EC20) carbachol stimulus; buffer wells 0%, carbachol control wells 100%; call rule not given here;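 also: RGS4 induction absent so cells express M3R without RGS4; higher means more calcium signal and flags a non-specific hit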
RGS4 inh ctr2 = second counter-screen for RGS4 inhibitors: non-induced cells without carbachol; shares compounds with RGS4 block; calcium response (agonist-mode artifact), % at 10 µM; AID 493001; 1,900 tested, 22% active; HEK293 M3R/RGS4 non-induced, Fluo-4 calcium, no carbachol; normalised: buffer wells 0%, carbachol wells 100%;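 active = duplicate-averaged calcium rise in uninduced cells above buffer wells' mean plus 5 SD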
* hit, by the source's call; i = inactive; x = no result given.

SMILES	RGS4 block	MrgX1 ag	MrgX1 allo act	RGS4 pot	MrgX1 antag	RGS4 block valid	RGS4 uninduced	RGS4 inh ctr2
O=C(NCC(=O)N1CCN(C(c2ccccc2)c2ccccc2)CC1)c1ccccc1F	i	i	i	i	i	x	x	x
Cc1ccc(/C=C2/NC(=O)N(Cc3ccc(Br)cc3)C2=O)o1	i	i	i	i	i	i	i	22%*
O=C1CC2(CCCCC2)Oc2ccc(Cl)cc21	i	i	i	i	i	x	x	x
COc1cccc(OCCOc2ccccc2[N+](=O)[O-])c1	i	i	i	i	i	x	x	x
CC(=O)Nc1ccc(S(=O)(=O)Nc2nc3ccccc3nc2Nc2ccc3ccccc3c2)cc1	i	i	i	i	i	x	x	x
Cc1nnc(SCc2nc(N)nc(Nc3ccccc3)n2)s1	5.4*	i	i	i	i	14%*	i	i
COc1ccccc1Cn1c(=O)oc2ccc(C)cc21	i	i	i	i	i	x	x	x
COc1ccc2c(c1)CCc1sc(NC(=O)c3ccco3)nc1-2	6.6*	i	i	i	i	26%*	32%*	i
Cn1cccc1C(=O)OCC(=O)N1c2ccccc2NC(=O)C1(C)C	5.2*	i	i	i	i	6.5%*	i	i
Cc1ccn2c(NC3CCCCC3)c(-c3cccc(-c4cccc(Cl)c4)c3)nc2c1	i	i	i	i	i	x	x	x
Cc1ccc(C=Nc2ccc(N(C)C)cc2)o1	5.3*	i	i	i	i	10%*	i	i
CC1=NNC(=O)C1CCC(=O)N/N=C/c1ccccc1 (centres undefined)	i	i	i	i	i	x	x	x
Cc1cccc(CN2[C@@H](CC(C)C)COCCS2(=O)=O)c1	i	i	i	i	i	x	x	x
CC(=O)OCCn1c(C)[n+](CCOC(C)=O)c2cc(Cl)c(Cl)cc21	i	i	i	i	i	x	x	x
CCC1(CC)Cc2ccccc2-c2nc(NCCO)[nH]c(=O)c21	26*	i	i	i	i	101%*	84%*	i
CCCCN(CCCC)S(=O)(=O)c1c(C)[nH]c(=O)[nH]c1=O	i	i	i	i	i	x	x	x
Cc1ccc(/C=C/C(=O)c2ccccc(=O)c2O)c(C)c1	i	i	i	i	i	x	i	34%*
Cc1cccc(N/N=C(\C(N)=O)C2=NC(C)(C)Cc3ccccc32)c1	i	i	13*	i	i	x	i	i
O=C(CSc1nnc(Cc2ccc3c(c2)OCO3)n1C1CCCCC1)NC1CCCC1	i	i	i	i	i	x	x	x
Cc1sc(NC(=O)c2cc(-c3ccccc3)nc3ccccc23)c(C(N)=O)c1C	i	i	i	i	i	x	i	i
CN(Cc1cnccn1)C(=O)CC1C(=O)NCCN1Cc1ccc(F)cc1Cl (centres undefined)	4.8*	i	i	i	i	i	i	82%*
CCOc1ccc(-c2nnc(SCC(=O)NC(C)(C)C)nc2-c2ccc(OCC)c(OC)c2)cc1OC	i	i	i	i	i	x	x	x
Cc1ccc(N=Cc2sc(O)c3ccccc23)c(C)c1	i	i	i	i	i	x	x	x
COC(=O)c1cccnc1Oc1ccccc1	i	i	i	i	i	x	x	x
COC(=O)c1cc(NC(=O)CSc2nncn2C)cc(C(=O)OC)c1	i	i	i	i	i	x	x	x
SMILES	RGS4 block	MrgX1 ag	MrgX1 allo act	RGS4 pot	MrgX1 antag	RGS4 block valid	RGS4 uninduced	RGS4 inh ctr2
Cc1cccnc1NC(=O)C1c2ccccc2Oc2ccccc21	8.2*	i	i	i	i	10%*	i	i
COc1ccc(S(=O)(=O)NCCC(=O)NCc2ccccc2)cc1	i	i	i	i	i	i	i	i
COc1ccc(OC)c(NC(=O)C(=O)NCc2ccncc2)c1	4.8*	i	i	i	i	10%*	i	i
CCOc1ccc(-c2csc(NC(=O)CSC3=NC(=O)CN3C(C)=O)n2)c2ccccc12	i	i	i	i	i	x	x	x
CC(C)C(=O)Nc1ccc(C(=O)NNC(=S)NC(=O)c2cccs2)cc1	i	i	i	i	i	x	x	x
CCOc1ccc(C(=O)NCC(=O)N2CC=C(c3ccccc3)CC2)cc1OCC	i	i	i	i	i	x	x	x
Nn1c(Cc2cccc3ccccc23)nnc1SCCOc1ccc(F)cc1	6.5*	i	i	i	i	i	i	i
CC(O)CNc1ncnc2cc(-c3ccc(F)cc3)sc12 (centres undefined)	i	i	i	i	i	x	x	x
COc1ccc(C(=O)NCCn2cc(SCC(=O)NCC3CCCO3)c3ccccc32)cc1OC (centres undefined)	i	i	i	i	i	x	x	x
CCSc1n[nH]c2nc3c(c(=O)n12)C1(CCCC1)Cc1ccccc1-3	i	i	i	i	i	x	i	i
CCc1ccccc1NS(=O)(=O)c1cc2c3c(c1)CCN3C(=O)CC2	i	x	x	i	x	x	x	x
CC(=O)N/C(=N\c1nc(C)cc(C)n1)Nc1ccc2ccccc2c1	i	i	i	i	i	x	x	x
O=C1Nc2ccccc2/C1=N/N=C/c1cccc(O)c1	8.9*	i	i	i	i	20%*	47%*	i
O=C(CCN1CCN(c2ccccc2)CC1)c1ccc(Br)cc1	27*	i	i	i	i	16%*	i	i
COc1ccccc1CN(Cc1cc2cc(C)ccc2[nH]c1=O)Cc1nnnn1Cc1ccco1	i	i	i	i	i	x	i	i
O=C1[C@H]2[C@@H](C(=O)N1c1cc(Cl)cc(Cl)c1)[C@]1(C(=O)Nc3ccccc31)N1CCC[C@@H]21	5.2*	i	i	i	i	i	i	i
CCc1ccc2nc(NC(=O)c3cc(C)on3)sc2c1	6.4*	i	i	i	i	25%*	36%*	i
